{"source": "ChEMBL document CHEMBL1157379", "about": "“Transcriptional response of Candida parapsilosis following exposure to farnesol” (2007)", "key": {"[1]": {"tested_on": "Candida parapsilosis", "assay": "Decrease in CGD gene ortholog accession number orf19.672 expression in Candida parapsilosis CLIB214 at 50 uM after 2 hrs by microarray based transcriptional profiling relative to control", "type": "functional", "method_in_brief": "(§1)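 Strain CLIB214 grown overnight in YPD at 30°C, diluted to A600 0.2 in fresh YPD at 30°C. After 4 h (A600 0.8), farnesol (40 mM methanol stock) added to 50 μM final, or an equal methanol volume as control; cells harvested 2 h later. RNA was accepted only with a 28S/18S ratio of 1.6–2.2. Cy3/Cy5-dCTP-labelled cDNA was made from 25 μg total RNA. Hybridisation was to duplicate-spotted 68-mer oligo arrays (3,849 genes) at 42°C for about 16 h. Six individual comparisons.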"}, "[2]": {"tested_on": "Candida parapsilosis", "assay": "Antifungal activity against Candida parapsilosis CLIB214 assessed as growth inhibition in presence of 10% fetal calf serum at 37 degC", "type": "functional, organism-based", "method_in_brief": "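YPD cultures started at A600 0.2, supplemented with 10% (vol/vol) fetal calf serum, and grown at 30°C or 37°C. Farnesol added with the serum. Growth monitored by A600 or cell counting.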"}, "[3]": {"tested_on": "Candida parapsilosis", "assay": "Effect on membrane lipid localization in ERG9 gene expression in Candida parapsilosis CLIB214 assessed as uniform staining at 50 uM after 1 hr by filipin staining", "type": "functional", "method_in_brief": "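Cultures grown overnight in YPD at 30°C, diluted to A600 0.2, and given farnesol to 50 μM final (methanol for controls) after 4 h of growth. Cells collected 1 h later, PBS-washed, and stained 10 min at room temperature with 100 μg ml−1 filipin in water. Scored by fluorescence microscopy (excitation 360–370 nm, emission 420–460 nm) as bud-tip versus uniform sterol staining.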"}, "[4]": {"tested_on": "Candida parapsilosis", "assay": "Increase in CGD gene ortholog accession number orf19.1368 expression in Candida parapsilosis CLIB214 at 50 uM after 2 hrs by microarray based transcriptional profiling relative to control", "type": "functional", "method_in_brief": "as §1"}, "[5]": {"tested_on": "Candida parapsilosis", "assay": "Increase in CGD gene ortholog accession number orf19.6539 expression in Candida parapsilosis CLIB214 at 50 uM after 2 hrs by microarray based transcriptional profiling relative to control", "type": "functional", "method_in_brief": "as §1"}, "[6]": {"tested_on": "Candida parapsilosis", "assay": "Increase in RPS6A gene expression in Candida parapsilosis CLIB214 at 50 uM after 2 hrs by microarray based transcriptional profiling relative to control", "type": "functional", "method_in_brief": "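Strain grown overnight in YPD at 30°C, diluted to A600 0.2 in YPD at 30°C; farnesol (40 mM methanol stock) added at 4 h (A600 0.8), final 50 μM; methanol-only control. Cells collected 2 h later for RNA. Labelled cDNA from 25 μg total RNA (Cy3/Cy5-dCTP) hybridized to 68-mer oligo arrays at 42°C ~16 h; six individual comparisons analysed statistically.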"}, "[7]": {"tested_on": "Candida parapsilosis", "assay": "Decrease in ERG1 gene expression in Candida parapsilosis CLIB214 at 50 uM after 2 hrs by microarray based transcriptional profiling relative to control", "type": "functional", "method_in_brief": "as §1"}, "[8]": {"tested_on": "Candida parapsilosis", "assay": "Decrease in PGA55 gene expression in Candida parapsilosis CLIB214 at 50 uM after 2 hrs by microarray based transcriptional profiling relative to control", "type": "functional", "method_in_brief": "as §1"}, "[9]": {"tested_on": "Candida parapsilosis", "assay": "Increase in CDC20 gene expression in Candida parapsilosis CLIB214 at 50 uM after 2 hrs by microarray based transcriptional profiling relative to control", "type": "functional", "method_in_brief": "as §1"}, "[10]": {"tested_on": "Candida parapsilosis", "assay": "Decrease in SOL1 gene expression in Candida parapsilosis CLIB214 at 50 uM after 2 hrs by microarray based transcriptional profiling relative to control", "type": "functional", "method_in_brief": "as §1"}, "[11]": {"tested_on": "Candida parapsilosis", "assay": "Antifungal activity against Candida parapsilosis CLIB214 assessed as growth inhibition at 50 uM added after 6 hrs of bacterial growth measured after 2 hrs", "type": "functional", "conditions": "Lodderomyces parapsilosis", "method_in_brief": "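Overnight YPD culture at 30°C diluted to A600 0.2 in YPD. Farnesol added to 50 μM final at 2, 4, 6 or 8 h of growth (A600 about 0.8 at 4 h, 2.3 at 6 h, 6 at 8 h). Growth compared with methanol controls by A600 or cell counts.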"}, "[12]": {"tested_on": "Candida parapsilosis", "assay": "Decrease in PIKA gene expression in Candida parapsilosis CLIB214 at 50 uM after 2 hrs by microarray based transcriptional profiling relative to control", "type": "functional", "method_in_brief": "as §1"}, "[13]": {"tested_on": "Candida parapsilosis", "assay": "Decrease in CTN1 gene expression in Candida parapsilosis CLIB214 at 50 uM after 2 hrs by microarray based transcriptional profiling relative to control", "type": "functional", "method_in_brief": "as §1"}, "[14]": {"tested_on": "Candida parapsilosis", "assay": "Increase in CGD gene ortholog accession number orf19.779 expression in Candida parapsilosis CLIB214 at 50 uM after 2 hrs by microarray based transcriptional profiling relative to control", "type": "functional", "method_in_brief": "as §1"}, "[15]": {"tested_on": "Candida parapsilosis", "assay": "Decrease in CGD gene ortholog accession number orf19.6744 expression in Candida parapsilosis CLIB214 at 50 uM after 2 hrs by microarray based transcriptional profiling relative to control", "type": "functional", "method_in_brief": "as §1"}, "[16]": {"tested_on": "Candida parapsilosis", "assay": "Increase in ADH7 gene expression in Candida parapsilosis CLIB214 by RT-PCR", "type": "functional, organism-based", "method_in_brief": "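RNA came from YPD cultures at 30°C given farnesol or methanol at 4 h (A600 0.8), harvested after 2 h. RT-PCR: 95°C hot start for 1.5 min, then 26 cycles (95°C 40 s, 55°C 2 min, 72°C 3 min), then a 5-min final extension at 72°C. Each gene's signal normalised to ACT1.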"}, "[17]": {"tested_on": "Candida parapsilosis", "assay": "Antifungal activity against Candida parapsilosis CLIB214 assessed as growth inhibition at 100 uM added 4 hrs after […] growth", "type": "functional, organism-based", "method_in_brief": "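C. parapsilosis CLIB214 grown overnight in YPD at 30°C, diluted to A600 0.2 in fresh YPD, grown 4 h (A600 0.8), then farnesol added at final 10, 20, 50 or 100 μM from a 40 mM methanol stock. Methanol-only controls. Growth followed by A600 or by cell counting with a particle counter.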"}, "[18]": {"tested_on": "Candida parapsilosis", "assay": "Decrease in CGD gene ortholog accession number orf19.3603 expression in Candida parapsilosis CLIB214 at 50 uM after 2 hrs by microarray based transcriptional profiling relative to control", "type": "functional", "method_in_brief": "(§2)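 Cells in YPD at 30°C treated with 50 μM farnesol at 4 h, with a methanol control. RNA harvested 2 h later and kept only if 28S/18S ratio was 1.6–2.2 with no degradation. 25 μg total RNA oligo-dT primed and labeled with Cy3/Cy5-dCTP. Labeled cDNA hybridized about 16 h at 42°C to duplicate-spotted 68-mer oligo arrays. Six individual comparisons analyzed statistically.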"}, "[19]": {"tested_on": "Candida parapsilosis", "assay": "Decrease in CGD gene ortholog accession number orf19.2517 expression in Candida parapsilosis CLIB214 at 50 uM after 2 hrs by microarray based transcriptional profiling relative to control", "type": "functional", "method_in_brief": "as §2"}, "[20]": {"tested_on": "Candida parapsilosis", "assay": "Increase in CGD gene ortholog accession number orf19.1230 expression in Candida parapsilosis CLIB214 at 50 uM after 2 hrs by microarray based transcriptional profiling relative to control", "type": "functional", "method_in_brief": "as §1"}, "[21]": {"tested_on": "Candida parapsilosis", "assay": "Increase in CGD gene ortholog accession number orf19.1953 expression in Candida parapsilosis CLIB214 at 50 uM after 2 hrs by microarray based transcriptional profiling relative to control", "type": "functional", "method_in_brief": "as §1"}, "[22]": {"tested_on": "Candida parapsilosis", "assay": "Decrease in CGD gene ortholog accession number orf19.3051 expression in Candida parapsilosis CLIB214 at 50 uM after 2 hrs by microarray based transcriptional profiling relative to control", "type": "functional", "method_in_brief": "as §2"}}, "note": "Activity calls are given as the source filed them. No cut-off for these calls is given here."}
{"compound": "CC(C)=CCC/C(C)=C/CC/C(C)=C/CO", "note": "[FARNESOL]", "values": [{"measurement": "fold change (FC)", "setting": "[1]", "result": 1.77}, {"measurement": "Activity", "setting": "[2]", "result": "inactive"}, {"measurement": "Activity", "setting": "[3]", "result": 82, "unit": "%"}, {"measurement": "fold change (FC)", "setting": "[4]", "result": 1.59}, {"measurement": "fold change (FC)", "setting": "[5]", "result": 1.5}, {"measurement": "fold change (FC)", "setting": "[6]", "result": 1.61}, {"measurement": "fold change (FC)", "setting": "[7]", "result": 2.24}, {"measurement": "fold change (FC)", "setting": "[8]", "result": 1.76}, {"measurement": "fold change (FC)", "setting": "[9]", "result": 1.51}, {"measurement": "fold change (FC)", "setting": "[10]", "result": 1.54}, {"measurement": "inhibition at 50 µM", "setting": "[11]", "result": 40.5, "unit": "%"}, {"measurement": "fold change (FC)", "setting": "[12]", "result": 1.65}, {"measurement": "fold change (FC)", "setting": "[13]", "result": 1.92}, {"measurement": "fold change (FC)", "setting": "[14]", "result": 1.72}, {"measurement": "fold change (FC)", "setting": "[15]", "result": 1.66}, {"measurement": "Activity", "setting": "[16]", "result": "Active"}, {"measurement": "Activity", "setting": "[17]", "result": "Active"}, {"measurement": "fold change (FC)", "setting": "[18]", "result": 1.92}, {"measurement": "fold change (FC)", "setting": "[19]", "result": 1.69}, {"measurement": "fold change (FC)", "setting": "[20]", "result": 1.53}, {"measurement": "fold change (FC)", "setting": "[21]", "result": 1.77}, {"measurement": "fold change (FC)", "setting": "[22]", "result": 1.67}]}
